This is a sample that favours compounds with a hit; in the whole collection about 2.8% have one here.
E-sel inducer: induces E-selectin expression in human endothelial cells | HUVEC E-selectin immunofluorescence imaging; normalized: neutral wells 0, TNF-alpha wells 100 | activation, % at 7.58 µM | 0.37% of 260,000 active;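 active means mean E-selectin-positive cell signal at least 10% of the positive control, reached in at least 60% of replicates, without over 20% cell loss; inconclusive means no rule given, readout overlaps actives, possibly toxicity-flagged; inactive means the rest, including those meeting only one limit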
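Test system: HUVEC; input: 3,000 HUVEC/well; measured by: immunofluorescence imaging; read-out: % PE-positive cells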
SIRT5 inh: blocks human SIRT5 desuccinylation of peptide. Q9NXA8. Purified SirT5, succinyl-peptide AMC, trypsin-coupled fluorescence. inhibition, % at 15 µM. 1.1% of 330,000 active; in the data active means inhibition above about 15%; inconclusive means no clear call, values can overlap the other calls
Target sequence (Q9NXA8 whole entry, looked up): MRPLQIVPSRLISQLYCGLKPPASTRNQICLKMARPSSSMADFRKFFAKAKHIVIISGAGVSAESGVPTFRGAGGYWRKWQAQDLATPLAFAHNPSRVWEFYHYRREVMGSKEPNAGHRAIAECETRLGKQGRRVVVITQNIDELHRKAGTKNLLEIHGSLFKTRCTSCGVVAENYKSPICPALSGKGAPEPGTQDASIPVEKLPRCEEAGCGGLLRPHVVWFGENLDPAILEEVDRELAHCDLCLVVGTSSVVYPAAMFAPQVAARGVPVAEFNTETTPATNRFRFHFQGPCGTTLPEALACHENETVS
DENV2 CPE rescue: DENV2-induced cell death inhibition. AID 651640. 1.7% of 350,000 active. DENV2-infected cells, cytopathic effect rescue, plate reader. CPE inhibition, % at 9.99 µM; in the data active means CPE inhibition above about 20%, passing the limit was not always enough; inconclusive means no clear call, values can overlap the other calls; tested in BHK-21 cells;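 further: 0% = median of neutral control wells and 100% = median of positive control wells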
* marks the source's active call; other numbers are inactive results; ? = inconclusive; . = no result given.

SMILES | E-sel inducer | SIRT5 inh | DENV2 CPE rescue
CC(C)NC(=O)N1CC2(C1)[C@H](c1ccccc1)[C@H](CO)N2C(=O)C1CCCC1 | 0 | -2 | -16
COc1ccc(NS(=O)(=O)c2cccs2)cn1 | -2 | -1 | 24*
Cc1noc(C)c1NC(=O)N(C)C[C@@H]1OCCCC[C@@H](C)Oc2ccc(NC(=O)Nc3ccc(C(F)(F)F)cc3)cc2C(=O)N([C@H](C)CO)C[C@@H]1C | 0 | 3 | 1
COc1ccc(NC(=S)N2CCC(C(=O)c3ccc(F)cc3)CC2)cc1 | . | -5 | 37*
O=C(C[C@@H]1C[C@H]2c3cc(NC(=O)Nc4ccccc4F)ccc3O[C@H]2[C@@H](CO)O1)NCCc1ccccc1 | 1 | 1 | -7
O=C(c1ccccc1F)N1C[C@H]2[C@@H](c3ccccc31)[C@@H](CO)N2CC1CCCCC1 | -1 | 27* | -7
COCC(=O)N1[C@H](CO)[C@@H](c2ccccc2)C12CN(C(=O)Nc1ccccc1F)C2 | 0 | 1 | 18
C[C@@H]1CN([C@@H](C)CO)C(=O)c2cccc(NC(=O)c3nc4ccccc4s3)c2O[C@H]1CN(C)Cc1ccccc1 | 4 | . | .
CCC(=O)N1C[C@H]2[C@@H](c3ccccc31)[C@H](CO)N2C(=O)Nc1ccccc1 | 0 | 3 | -7
O=C(C[C@H]1CC[C@@H](NC(=O)NC2CCCCC2)[C@@H](CO)O1)NCc1ccccc1 | 0 | -2 | -1
O=C(C[C@@H]1CC[C@H]2NC[C@H](O)COC[C@@H]2O1)NCc1ccc(Oc2ccccc2)cc1 | 0 | -7 | 0
OC(CNCc1ccccc1)c1ccccc1 (centres undefined) | . | 0 | 9
Cc1noc(C)c1NC(=O)N(C)C[C@H]1Oc2ccc(NC(=O)Nc3ccc(F)cc3)cc2CC(=O)N([C@H](C)CO)C[C@H]1C | 0 | -3 | -6
C[C@@H]1CCCCO[C@@H](CN(C)S(C)(=O)=O)[C@@H](C)CN([C@H](C)CO)C(=O)c2cc(NC(=O)c3ccccc3)ccc2O1 | 0 | 2 | 85*
C[C@@H]1CCCCO[C@H](CN(C)C(=O)NC2CCCCC2)[C@@H](C)CN([C@H](C)CO)C(=O)c2cc(NC(=O)CCCCCC(=O)Nc3ccccc3N)ccc2O1 | 0 | 4 | 112*
CCOc1ccc(NC(=O)COc2cccc3c2CCN(Cc2cccnc2)C3=O)cc1 | . | -1 | -1
CCCN1C[C@H](C)[C@@H](OC)CN(C)C(=O)c2cc(NC(=O)c3ccc(F)cc3)ccc2OC[C@H]1C | 1 | 8 | 47*
COc1ccc(NC(=O)N2CCCCN3[C@H](C2)[C@@H](c2ccc(-c4ccccc4F)cc2)[C@@H]3CO)cc1 | 1 | 8 | -25
CC(=O)N1CCCCN2[C@H](CO)[C@@H](c3ccc(C#Cc4ccccc4F)cc3)[C@H]2C1 | 0 | 4 | 24*
CNC(=O)C[C@H]1CC[C@H]2[C@H](COc3ccc(NC(=O)c4ccc(C(F)(F)F)cc4)cc3C(=O)N2C)O1 | 0 | . | -2
CCOC(=O)c1cnc(/N=C/N(C)C)s1 | 4 | 2 | 9
COc1ccc(NC(=O)Nc2ccc3c(c2)C(=O)N([C@H](C)CO)C[C@H](C)[C@@H](CN(C)C(=O)NC(C)C)OCCCC[C@H](C)O3)cc1 | . | 0 | 2
Cc1ccc(C(=O)c2c3ccc([N+](=O)[O-])cc3[n+]([O-])n2CCCC(N)=O)cc1 | 0 | . | 70*
Cc1cccc(S(=O)(=O)N2CC[C@@H]3[C@H]2c2cc(C#Cc4cccnc4)ccc2N[C@@H]3CO)c1 | -1 | . | -11
N=C1/C(=C\c2ccc(Br)o2)C(=O)N=C2SC(CC(=O)N3CCOCC3)=NN12 | . | 28* | 0
SMILES | E-sel inducer | SIRT5 inh | DENV2 CPE rescue
COCCNC(=O)C[C@H]1CC[C@H]2[C@@H](COc3ccc(NC(=O)CC(F)(F)F)cc3C(=O)N2C)O1 | 0 | -4 | ?
CCOC(=O)c1c(NC(=O)c2ccncc2)sc(C)c1C | . | -3 | -2
CC(C)NC(=O)Nc1ccc2c(c1)CC(=O)N([C@H](C)CO)C[C@@H](C)[C@@H](CN(C)Cc1ccc(C(F)(F)F)cc1)O2 | 18 | 1 | -1
CO[C@H]1CN(C)C(=O)c2ccc(NC(=O)c3ccc4c(c3)OCO4)cc2OC[C@H](C)N(CC2CC2)C[C@H]1C | 0 | . | -1
O=C1C=C(c2ccc3c(c2)OCO3)C[C@@H](c2ccc3c(c2)OCO3)C1 | 0 | . | ?
C/C=C/c1ccc2c(c1)[C@H]1[C@H](CCN1Cc1ccc(F)cc1)[C@H](CO)N2 | 0 | -2 | 38*
COc1ccc(S(=O)(=O)N(C)C[C@H]2OCc3cnnn3CCCC(=O)N([C@H](C)CO)C[C@@H]2C)cc1 | 0 | -5 | 6
CO[C@@H]1CN(C)C(=O)c2ccc(NC(=O)C3CCOCC3)cc2OC[C@@H](C)N(C(=O)C2CCOCC2)C[C@H]1C | 0 | -8 | -1
O=C(OCc1ccccc1)N1CCC2CC1c1ccc(Cl)cc12 (centres undefined) | 0 | -1 | -6
O=C(OCC(=O)N1CCN(C(=O)c2ccco2)CC1)c1ccccc1 | 0 | -2 | 1
COc1ccc2c3c([nH]c2c1)[C@@H](CO)N(C(=O)c1ccccn1)CC31CN(C(=O)C2CCCC2)C1 | 0 | 4 | 24*

Compound activity: PubChem, Broad Institute
